Measured values gathered from unrelated publications.
Compare with care: the assays were run in different laboratories.

SMILES | host | matrix | route | dose | notes | AUC
CC(C)(C)OC[C@@H]1C(=O)NCCN1C(=O)C[C@H](N)Cc1cc(F)c(F)cc1F | human | plasma | oral | 5 mg | multiple doses, once daily, steady state | 94.2 ng·h/mL
CS(=O)(=O)CCC#N | human | plasma | oral | 300 mg | multiple doses, once daily | 260000 ng·h/mL
COc1ccc(Oc2cc(N(C)CCOc3ccc(CC4SC(=O)NC4=O)cc3)ncn2)cc1 (stereo not drawn) | male human | plasma | oral | 0.5 mg | multiple doses, once daily, steady state | 333 ng·h/mL
NS(=O)(=O)NCCNc1nonc1C(=NO)Nc1ccc(F)c(Br)c1 | human | plasma | oral | 50 mg | multiple doses, once daily, steady state, patients | 1.58 µM·h
CS(=O)(=O)CCNCc1ccc(-c2ccc3ncnc(Nc4ccc(OCc5cccc(F)c5)c(Cl)c4)c3c2)o1 | human | serum | oral | 1250 mg | single dose | 9070 ng·h/mL
COc1cc(C(=O)NC2CCN(C)CC2)c(F)cc1Nc1ncc(C(F)(F)F)c(Oc2cccc3c2C(=O)N(C)C3)n1 | human | plasma | oral | 100 mg | multiple doses, once daily, steady state, patients | 16.3 µM·h
Cn1c(=O)oc2ccc(-c3ccc(C[C@@H](C#N)NC(=O)[C@@H]4CNCCCO4)cc3)cc21 | male human | plasma | oral | 5 mg | single dose, healthy volunteers | 0.915 µM·h
Cc1ccc(C(=O)N(CCCN)[C@@H](c2oc3cc(Cl)ccc3c(=O)c2Cc2ccccc2)C(C)C)cc1 | human | plasma | intravenous | 2 mg/m² | single dose, patients, infusion | 2520 ng·h/mL
C[C@@H](c1ccc2nccn2c1)n1nnc2ncc(-c3cnn(C)c3)nc21 | human | plasma | oral | 600 mg | – | 12800 ng·h/mL
